Experimental data published in ChEMBL document CHEMBL3272012, “5-(Tetradecyloxy)-2-furancarboxylic acid and related hypolipidemic fatty acid-like alkyloxyarylcarboxylic acids” (J Med Chem, 1977).
Values belong to the compound of their own block, whether it stands above or below them. Active and inactive are the calls of the source. The rule behind the calls is not given here.

What was measured:
Rattus norvegicus [1] = experiment: Hypolipidemic activity in Wistar rat assessed as reduction in plasma cholesterol level at 154 umol/kg/day administered through diet for 10 days; type: functional; settings: 240 h
How it was run: (§1)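 Young male Wistar rats, 170-190 g at start, in groups of six, given compound mixed into Purina Lab Chow ad libitum for 4 or 10 days as stated. Daily dose was calculated from food consumption and body weight. Plasma was taken by cardiac puncture at the end and cholesterol measured by automated procedure. Results are % reduction versus a concurrent untreated control group, with Student's t test.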

Rattus norvegicus [2] = experiment: Hypolipidemic activity in Wistar rat assessed as reduction in plasma cholesterol level at 314 umol/kg/day administered through diet for 10 days; type: functional; settings: 240 h; how it was run: as §1
Rattus norvegicus [3] = experiment: Hypolipidemic activity in Wistar rat assessed as reduction in plasma cholesterol level at 410 umol/kg/day administered through diet for 4 days; type: functional; settings: 96 h; how it was run: as §1
Rattus norvegicus [4] = experiment: Hypolipidemic activity in Wistar rat assessed as reduction in plasma cholesterol level at 583 umol/kg/day administered through diet for 10 days; type: functional; settings: 240 h
How it was run: (§2)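 Young male Wistar rats (initial weight 170-190 g), groups of six, fed compound mixed into Purina Lab Chow ad libitum for 4 or 10 days; daily dose calculated from food consumption and body weight. Bled by cardiac puncture; plasma cholesterol and triglycerides by automated procedures; percent reduction versus simultaneous untreated controls, Student's t test.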

Rattus norvegicus [5] = experiment: Hypolipidemic activity in Wistar rat assessed as reduction in plasma triglyceride level at 154 umol/kg/day administered through diet for 10 days; type: functional; settings: 240 h
How it was run: (§3)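 Young male Wistar rats, 170-190 g initial weight, six per group, fed drug mixed thoroughly into Purina Lab Chow ad libitum for the stated days; daily dose calculated from food consumption and body weight. Bled by cardiac puncture at end; plasma cholesterol and triglycerides by automated procedures, expressed as percent reduction versus simultaneous untreated controls; Student's t test.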

Rattus norvegicus [6] = experiment: Hypolipidemic activity in Wistar rat assessed as reduction in plasma triglyceride level at 314 umol/kg/day administered through diet for 10 days; type: functional; settings: 240 h; how it was run: as §3
Rattus norvegicus [7] = experiment: Hypolipidemic activity in Wistar rat assessed as reduction in plasma triglyceride level at 410 umol/kg/day administered through diet for 4 days; type: functional; settings: 96 h
Rattus norvegicus [8] = experiment: Hypolipidemic activity in Wistar rat assessed as reduction in plasma triglyceride level at 583 umol/kg/day administered through diet for 10 days; type: functional; settings: 240 h
Rattus norvegicus [9] = experiment: Increase in cholesterol level in Wistar rat liver at 154 umol/kg/day administered through diet for 10 days; type: ADME, organism-based; settings: in vivo, po, 240 h
Rattus norvegicus [10] = experiment: Increase in cholesterol level in Wistar rat liver at 314 umol/kg/day administered through diet for 10 days; type: ADME, organism-based; settings: in vivo, po, 240 h
Rattus norvegicus [11] = experiment: Increase in cholesterol level in Wistar rat liver at 410 umol/kg/day administered through diet for 4 days; type: ADME, organism-based; settings: in vivo, po, 96 h
Rattus norvegicus [12] = experiment: Increase in cholesterol level in Wistar rat liver at 583 umol/kg/day administered through diet for 10 days; type: ADME, organism-based; settings: in vivo, po, 240 h
Rattus norvegicus [13] = experiment: Inhibition of cholesterol biosynthesis in Ad Lib fed Wistar rat liver assessed as sodium [1-14C]acetate incorporation at 154 mg/kg/day administered through diet for 7 days measured 1 hr after labeled acetate challenge by liquid scintillation spectrometry (reference value: 12.7 +/- 2.6 x 10^-3 dpm); type: functional
Rattus norvegicus [14] = experiment: Inhibition of cholesterol biosynthesis in meal fed Wistar rat liver assessed as sodium [1-14C]acetate incorporation at 95 mg/kg/day administered through diet for 7 days measured 1 hr after labeled acetate challenge by liquid scintillation spectrometry (reference value: 41.3 +/- 3.2 x 10^-3 dpm); type: functional
Rattus norvegicus [15] = experiment: Increase in liver weight in Wistar rat at 154 umol/kg/day administered through diet for 10 days; type: ADME, organism-based; settings: in vivo, po, 240 h
Rattus norvegicus [16] = experiment: Increase in liver weight in Wistar rat at 314 umol/kg/day administered through diet for 10 days; type: ADME, organism-based; settings: in vivo, po, 240 h
Rattus norvegicus [17] = experiment: Increase in liver weight in Wistar rat at 410 umol/kg/day administered through diet for 4 days; type: ADME, organism-based; settings: in vivo, po, 96 h
Rattus norvegicus [18] = experiment: Increase in liver weight in Wistar rat at 583 umol/kg/day administered through diet for 10 days; type: ADME, organism-based; settings: in vivo, po, 240 h
Rattus norvegicus [19] = experiment: Inhibition of fatty acid biosynthesis in Ad Lib fed Wistar rat liver assessed as sodium [1-14C]acetate incorporation at 154 mg/kg/day administered through diet for 7 days measured 1 hr after labeled acetate challenge by liquid scintillation spectrometry (reference value: 27.2 +/- 4.8 x 10^-3 dpm); type: functional
Rattus norvegicus [20] = experiment: Inhibition of fatty acid biosynthesis in meal fed Wistar rat liver assessed as sodium [1-14C]acetate incorporation at 95 mg/kg/day administered through diet for 7 days measured 1 hr after labeled acetate challenge by liquid scintillation spectrometry (reference value: 182 +/- 22 x 10^-3 dpm); type: functional
Rattus norvegicus [21] = experiment: Inhibition of cholesterol synthesis in Wistar rat liver assessed as drug incorporation into triglycerides administered for 2 weeks by gas chromatography; type: functional, organism-based
Rattus norvegicus [22] = experiment: Inhibition of cholesterol synthesis in Wistar rat liver assessed as drug incorporation into cholesterol ester administered for 2 weeks by gas chromatography; type: functional, organism-based
Rattus norvegicus [23] = experiment: Inhibition of fatty acid synthesis in Wistar rat liver assessed as drug incorporation into phospholipid administered for 2 weeks by gas chromatography; type: functional, organism-based
Rhesus monkey [24] = experiment: Hypolipidemic activity in rhesus monkey assessed as reduction in plasma cholesterol level at 92 umol/kg/day administered for 28 days; type: functional; settings: Macaca mulatta, 672 h
Rhesus monkey [25] = experiment: Hypolipidemic activity in rhesus monkey assessed as reduction in plasma cholesterol level at 308 umol/kg/day administered for 28 days; type: functional; settings: Macaca mulatta, 672 h
Rattus norvegicus [26] = experiment: Hypolipidemic activity in Wistar rat assessed as reduction in plasma cholesterol level at 403 umol/kg/day administered through diet for 4 days; type: functional; settings: 96 h; how it was run: as §1
Rattus norvegicus [27] = experiment: Hypolipidemic activity in Wistar rat assessed as reduction in plasma triglyceride level at 403 umol/kg/day administered through diet for 4 days; type: functional; settings: 96 h
Rattus norvegicus [28] = experiment: Increase in cholesterol level in Wistar rat liver at 403 umol/kg/day administered through diet for 4 days; type: ADME, organism-based; settings: in vivo, po, 96 h
Rattus norvegicus [29] = experiment: Increase in liver weight in Wistar rat at 403 umol/kg/day administered through diet for 4 days; type: ADME, organism-based; settings: in vivo, po, 96 h
Rattus norvegicus [30] = experiment: Hypolipidemic activity in Wistar rat assessed as reduction in plasma cholesterol level at 443 umol/kg/day administered through diet for 4 days; type: functional; settings: 96 h
How it was run: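 Young male Wistar rats, 170-190 g initial weight, groups of six, given compound mixed thoroughly into Purina Lab Chow ad libitum for 4 or 10 days as stated. Daily dose calculated from food consumption and body weight. Bled by cardiac puncture at end of treatment; plasma cholesterol measured by automated procedure. Expressed as percent reduction versus simultaneous untreated control group; Student's t test.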

Rattus norvegicus [31] = experiment: Hypolipidemic activity in Wistar rat assessed as reduction in plasma triglyceride level at 443 umol/kg/day administered through diet for 4 days; type: functional; settings: 96 h; how it was run: as §2
Rattus norvegicus [32] = experiment: Increase in liver weight in Wistar rat at 443 umol/kg/day administered through diet for 4 days; type: ADME, organism-based; settings: in vivo, po, 96 h
Rattus norvegicus [33] = experiment: Increase in cholesterol level in Wistar rat liver at 443 umol/kg/day administered through diet for 4 days; type: ADME, organism-based; settings: in vivo, po, 96 h
Rattus norvegicus [34] = experiment: Hypolipidemic activity in Wistar rat assessed as reduction in plasma triglyceride level at 358 umol/kg/day administered through diet for 10 days; type: functional; settings: 240 h
How it was run: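 Young male Wistar rats, 170-190 g at start, six per group, given compound mixed into Purina Lab Chow, fed ad libitum for 4 or 10 days. Daily dose calculated from food consumption and body weight. Rats bled by cardiac puncture at end of treatment. Plasma triglycerides determined by automated procedure. Expressed as percent reduction versus a concurrent untreated control group, Student's t test.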

Rattus norvegicus [35] = experiment: Hypolipidemic activity in Wistar rat assessed as reduction in plasma triglyceride level at 193 umol/kg/day administered through diet for 10 days; type: functional; settings: 240 h; how it was run: as §3
Rattus norvegicus [36] = experiment: Hypolipidemic activity in Wistar rat assessed as reduction in plasma triglyceride level at 96 umol/kg/day administered through diet for 10 days; type: functional; settings: 240 h
Rattus norvegicus [37] = experiment: Hypolipidemic activity in Wistar rat assessed as reduction in plasma cholesterol level at 358 umol/kg/day administered through diet for 10 days; type: functional; settings: 240 h; how it was run: as §1
Rattus norvegicus [38] = experiment: Hypolipidemic activity in Wistar rat assessed as reduction in plasma cholesterol level at 193 umol/kg/day administered through diet for 10 days; type: functional; settings: 240 h; how it was run: as §1
Rattus norvegicus [39] = experiment: Hypolipidemic activity in Wistar rat assessed as reduction in plasma cholesterol level at 96 umol/kg/day administered through diet for 10 days; type: functional; settings: 240 h; how it was run: as §3
Rattus norvegicus [40] = experiment: Increase in liver weight in Wistar rat at 358 umol/kg/day administered through diet for 10 days; type: ADME, organism-based; settings: in vivo, po, 240 h
Rattus norvegicus [41] = experiment: Increase in liver weight in Wistar rat at 193 umol/kg/day administered through diet for 10 days; type: ADME, organism-based; settings: in vivo, po, 240 h
Rattus norvegicus [42] = experiment: Increase in liver weight in Wistar rat at 96 umol/kg/day administered through diet for 10 days; type: ADME, organism-based; settings: in vivo, po, 240 h
Rattus norvegicus [43] = experiment: Increase in cholesterol level in Wistar rat liver at 358 umol/kg/day administered through diet for 10 days; type: ADME, organism-based; settings: in vivo, po, 240 h
Rattus norvegicus [44] = experiment: Increase in cholesterol level in Wistar rat liver at 193 umol/kg/day administered through diet for 10 days; type: ADME, organism-based; settings: in vivo, po, 240 h
Rattus norvegicus [45] = experiment: Increase in cholesterol level in Wistar rat liver at 96 umol/kg/day administered through diet for 10 days; type: ADME, organism-based; settings: in vivo, po, 240 h

Activity (Rattus norvegicus [9]): 5%
Activity (Rattus norvegicus [10]): 0%
Activity (Rattus norvegicus [11]): 12%
Activity (Rattus norvegicus [12]): 0%
Activity (Rattus norvegicus [15]): 1%
Activity (Rattus norvegicus [16]): 15%
Activity (Rattus norvegicus [17]): 6%
Activity (Rattus norvegicus [18]): 33%
SMILES: CCCCCCCCCCCCCCOc1ccc(C(=O)O)o1 [TOFA]
inhibition in vivo at 154 µmol/kg (Rattus norvegicus [1]): 12%
inhibition in vivo at 314 µmol/kg (Rattus norvegicus [2]): 38%
inhibition in vivo at 410 µmol/kg (Rattus norvegicus [3]): 40%
inhibition in vivo at 583 µmol/kg (Rattus norvegicus [4]): 64%
inhibition in vivo at 154 µmol/kg (Rattus norvegicus [5]): 27%
inhibition in vivo at 314 µmol/kg (Rattus norvegicus [6]): 61%
inhibition in vivo at 410 µmol/kg (Rattus norvegicus [7]): 75%
inhibition in vivo at 583 µmol/kg (Rattus norvegicus [8]): 92%
Activity (Rattus norvegicus [13]): 14900 dpm
Activity (Rattus norvegicus [14]): 40800 dpm
Activity (Rattus norvegicus [19]): 22800 dpm
Activity (Rattus norvegicus [20]): 60000 dpm
inhibition (Rattus norvegicus [21]): inactive
inhibition (Rattus norvegicus [22]): inactive
inhibition (Rattus norvegicus [23]): Active
inhibition in vivo at 92 µmol/kg (Rhesus monkey [24]): 10%
inhibition in vivo at 308 µmol/kg (Rhesus monkey [25]): 24%

Activity (Rattus norvegicus [28]): 1%
Activity (Rattus norvegicus [29]): 14%
SMILES: CCCCCCCCCCCCCCOc1ccc(C(=O)n2ccnc2)o1
inhibition in vivo at 403 µmol/kg (Rattus norvegicus [26]): 22%
inhibition in vivo at 403 µmol/kg (Rattus norvegicus [27]): 39%

Activity (Rattus norvegicus [32]): 6%
Activity (Rattus norvegicus [33]): 0%
SMILES: CCCCCCCCCCCCCCOc1ccc(C(=O)OCC)o1
inhibition in vivo at 443 µmol/kg (Rattus norvegicus [30]): 30%
inhibition in vivo at 443 µmol/kg (Rattus norvegicus [31]): 64%

Activity (Rattus norvegicus [40]): 3%
Activity (Rattus norvegicus [41]): 1%
Activity (Rattus norvegicus [42]): 1%
Activity (Rattus norvegicus [43]): 10%
Activity (Rattus norvegicus [44]): 11%
Activity (Rattus norvegicus [45]): 0%
SMILES: CCCCCCCCCCCCCCOc1ccc(C(=O)CC(=O)OCC)cc1
inhibition in vivo at 358 µmol/kg (Rattus norvegicus [34]): 59%
inhibition in vivo at 193 µmol/kg (Rattus norvegicus [35]): 43%
inhibition in vivo at 96 µmol/kg (Rattus norvegicus [36]): 44%
inhibition in vivo at 358 µmol/kg (Rattus norvegicus [37]): 30%
inhibition in vivo at 193 µmol/kg (Rattus norvegicus [38]): 20%
inhibition in vivo at 96 µmol/kg (Rattus norvegicus [39]): 13%
